What all share (assay type): ADME
Series [1] deals with T1, Solute carrier family 15 member 1 (Mus musculus, UniProt Q9JIP7).
T1 sequence (Q9JIP7 whole entry): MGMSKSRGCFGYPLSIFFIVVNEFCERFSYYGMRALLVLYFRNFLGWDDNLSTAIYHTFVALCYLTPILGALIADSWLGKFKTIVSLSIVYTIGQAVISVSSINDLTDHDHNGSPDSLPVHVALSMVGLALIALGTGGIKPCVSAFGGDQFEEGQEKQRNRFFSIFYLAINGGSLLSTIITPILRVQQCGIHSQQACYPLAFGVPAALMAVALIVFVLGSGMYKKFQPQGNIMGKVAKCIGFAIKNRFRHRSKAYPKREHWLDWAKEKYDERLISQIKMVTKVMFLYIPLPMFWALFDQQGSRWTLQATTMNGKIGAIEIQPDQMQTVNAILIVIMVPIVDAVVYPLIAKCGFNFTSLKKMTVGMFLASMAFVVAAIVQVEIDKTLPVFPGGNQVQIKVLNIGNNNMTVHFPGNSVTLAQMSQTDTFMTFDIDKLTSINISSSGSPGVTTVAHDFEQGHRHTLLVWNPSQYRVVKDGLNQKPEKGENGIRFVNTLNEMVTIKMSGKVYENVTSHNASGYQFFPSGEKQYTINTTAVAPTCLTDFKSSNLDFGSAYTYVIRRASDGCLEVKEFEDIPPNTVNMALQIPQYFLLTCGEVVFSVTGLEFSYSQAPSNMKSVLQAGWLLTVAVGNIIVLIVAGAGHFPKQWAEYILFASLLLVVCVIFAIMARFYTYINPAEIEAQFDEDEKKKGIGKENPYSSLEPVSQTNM
As to the kind of experiment: Drug uptake in Pichia pastoris GS115 expressing mouse recombinant PEPT1 at 5 uM after 30s by dual-channel liquid scintillation counting analysis in presence of cephalothin relative to control. The conditions noted are these: 0.5 min. Summed up: (§1)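 [3H]GlySar 5.0 µM final, 30-s uptake at 24°C in 100 mM potassium phosphate pH 6.5, with or without a potential inhibitor at 10 mM. Cells are methanol-induced transformants. Values are vector-subtracted and expressed as percent of buffer control. Mean ± SE (n=3). ANOVA with Dunnett's test.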

The target in series [2] is T1, Solute carrier family 15 member 1. The series is described as follows: Drug uptake in Pichia pastoris GS115 expressing mouse recombinant PEPT1 at 5 uM after 30s by dual-channel liquid scintillation counting analysis in presence of cefadroxil relative to control. As to conditions: 0.5 min. Summed up: as §1
For series [3], the target named is T2, PEPT1 (Rattus norvegicus, UniProt P51574).
T2 sequence (P51574 whole entry): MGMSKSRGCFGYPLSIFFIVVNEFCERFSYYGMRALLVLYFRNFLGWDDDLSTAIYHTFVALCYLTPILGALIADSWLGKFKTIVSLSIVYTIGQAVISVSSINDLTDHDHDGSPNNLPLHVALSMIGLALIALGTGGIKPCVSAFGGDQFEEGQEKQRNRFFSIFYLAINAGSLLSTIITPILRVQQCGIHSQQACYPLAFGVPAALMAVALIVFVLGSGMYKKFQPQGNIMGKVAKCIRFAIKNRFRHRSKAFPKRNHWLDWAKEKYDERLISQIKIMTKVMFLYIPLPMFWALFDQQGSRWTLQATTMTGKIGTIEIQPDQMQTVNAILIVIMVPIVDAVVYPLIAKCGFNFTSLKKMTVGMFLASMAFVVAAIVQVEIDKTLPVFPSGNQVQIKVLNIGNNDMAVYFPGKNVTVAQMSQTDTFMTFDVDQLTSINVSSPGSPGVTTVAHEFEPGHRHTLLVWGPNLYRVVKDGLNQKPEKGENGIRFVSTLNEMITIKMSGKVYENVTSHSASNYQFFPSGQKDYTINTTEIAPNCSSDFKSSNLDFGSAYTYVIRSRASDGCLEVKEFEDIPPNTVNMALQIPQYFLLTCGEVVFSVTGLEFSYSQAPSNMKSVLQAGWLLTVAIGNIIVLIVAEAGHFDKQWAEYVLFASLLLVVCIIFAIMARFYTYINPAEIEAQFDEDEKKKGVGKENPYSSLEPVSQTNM
The series is described as follows: Drug uptake in Pichia pastoris GS115 expressing rat recombinant PEPT1 at 5 uM after 30 mins by dual-channel liquid scintillation counting analysis relative to vector control. The conditions noted are these: read-out: FC. Summed up: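 5.0 µM radiolabelled substrate ([3H]GlySar or [14C]oseltamivir) is incubated 30 min at 24°C with induced transformants in 100 mM potassium phosphate pH 6.5. Cell-associated radioactivity is counted by scintillation after standing 24 h and normalised to OD600. Results are compared with pPIC3.5K vector-alone cells. Mean ± SE (n=6).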

The target in series [4] is T3, Solute carrier family 15 member 1 (Rattus norvegicus, UniProt P51574).
T3 sequence (P51574 whole entry): T2 sequence (P51574 whole entry)
As to the kind of experiment: Drug uptake in Pichia pastoris GS115 expressing rat recombinant PEPT1 at 5 uM after 30s by dual-channel liquid scintillation counting analysis in presence of glycine relative to control. The conditions noted are these: 0.5 min. Summed up:
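Rat PEPT1 (pPIC3.5K-rPept1) in GS115 His+Mut+ transformant, methanol-induced 20-24 hr in BMMY at 30°C, washed into 100 mM potassium phosphate pH 6.5. [3H]GlySar final 5.0 µM with inhibitor at 10 mM, 30 sec at 24°C. Counts taken by liquid scintillation after 24 hr standing. Values are vector-subtracted and given as % of buffer control. Mean ± SE, n=3.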

Series [5] deals with T2, PEPT1. The series is described as follows: Drug uptake in Pichia pastoris GS115 expressing rat recombinant PEPT1 at 5 uM after 30s by dual-channel liquid scintillation counting analysis relative to vector control. The conditions noted are these: read-out: FC. A digest of the protocol: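 Rat PEPT1 and vector-only (pPIC3.5K) GS115 yeast, methanol-induced 20-24 hr. Cells were washed and concentrated tenfold in 100 mM phosphate buffer pH 6.5. [3H]GlySar or [14C]oseltamivir final 5.0 µM, 24°C, 30 sec and 5 min. Nonspecific binding was measured at 0°C and zero time. Uptake is given as pmol/OD600 by scintillation counting. Mean ± SE, n=6.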

Molecules are shown by their SMILES.

For `[3H]C(C(=O)O)N(C)C(=O)CN` (stereo not given), the values for the Drug uptake in series [1], in series [2] and in series [4] were 85%, 16.7% and 91.5%, respectively. Besides, at PEPT1 [3], the uptake ratio at 0.5 h, 5 µM is 100. The uptake ratio at 0.5 min, 5 µM on PEPT1 [5] turned out to be 136.

Source of the values: ChEMBL document CHEMBL3526053, “Species-dependent uptake of glycylsarcosine but not oseltamivir in Pichia pastoris expressing the rat, mouse, and human intestinal peptide transporter PEPT1” (Drug Metab Dispos, 2012).
